Where a SMILES comes first, the peptide text is derived from it. Bridges are numbered along the chain shown (N, C = ends). Bounds are passed on as bounds.

The target of assay [1] is Neuronal acetylcholine receptor; alpha2/beta4 (Rattus norvegicus, UniProt P12389+P12392). Briefly: Inhibition of rat alpha2beta4 nAChR expressed in Xenopus laevis oocytes assessed as inhibition of acetylcholine-induced current response by two-electrode voltage-clamp method. It counts as cell-based, Oocyte. An outline of the steps:
(§1)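 TEVC on stage IV–V oocytes 1–5 days after equal-ratio cRNA injection (α2β4, α3β4, α4β4, α7). ACh 300 μM, 1 s pulses at 60 s intervals under frog saline perfusion. Peptide perfused to 1 μM, normalized to average of three control responses; higher concentrations by 5 min static bath. IC50 with 95% CI, n oocytes.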
For orientation: Two-electrode voltage clamp is typically applied to oocytes expressing channels or transporters.

The target of assay [2] is Nicotinic acetylcholine receptor alpha-1/beta-1/delta/epsilon (Homo sapiens) (UniProt P02708+P11230+Q07001+Q04844). As to the kind of experiment: Inhibition of human alpha1beta1deltaepsilon nAChR expressed in Xenopus laevis oocytes assessed as inhibition of acetylcholine-induced current response at 10 uM by two-electrode voltage-clamp method relative to control. It is filed as cell-based. Particulars: Oocyte. An outline of the steps: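 Human α1, β1, δ and ε cDNAs injected in equal ratios into the nucleus of stage IV–V X. laevis oocytes; TEVC 1–5 days later. ACh 100 μM, 1 s pulses at 60 s intervals. Peptide 10 μM applied as 5 min static bath; response normalized to ACh response after 5 min bath of control saline; mean ± SD, n = 4.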

The species named for assay [3] is Homo sapiens. Briefly: Selectivity ratio of IC50 for human alpha6/alpha3beta2beta3 nAChR to IC50 for human alpha6/alpha3beta4 nAChR. Summed up: (§2)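 Ratio of each subtype's IC50, from TEVC inhibition of ACh-evoked currents in X. laevis oocytes, to the IC50 at the same species' α6/α3β4 nAChR; IC50 values with 95% CI, n = number of oocytes.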
The species named for assay [4] is Homo sapiens. Briefly: Selectivity ratio of IC50 for human alpha4beta4 nAChR to IC50 for human alpha6/alpha3beta4 nAChR. An outline of the steps:
as §2

The target in assay [5] is Nicotinic acetylcholine receptor alpha-1/beta-1/delta/epsilon (Homo sapiens, UniProt P02708+P11230+Q04844+Q07001). As to the kind of experiment: Inhibition of human alpha1beta1deltaepsilon nAChR expressed in Xenopus laevis oocytes assessed as inhibition of acetylcholine-induced current response by two-electrode voltage-clamp method. It counts as cell-based, Oocyte. Summed up:
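Stage IV–V X. laevis oocytes nucleus-injected with equal ratios of human α1, β1, δ, ε cDNAs; TEVC 1–5 days after injection. ACh 100 μM, 1 s every 60 s.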

The target in assay [6] is Neuronal acetylcholine receptor; alpha2/beta2 (Homo sapiens, UniProt P17787+Q15822). As to the kind of experiment: Inhibition of human alpha2beta2 nAChR expressed in Xenopus laevis oocytes assessed as inhibition of acetylcholine-induced current response at 10 uM by two-electrode voltage-clamp method relative to control. It counts as cell-based. As to conditions: Oocyte. An outline of the steps:
(§3)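 Oocytes (stage IV–V) injected with equal-ratio cRNAs of cloned subunits; TEVC 1–5 days post-injection. ACh 100 μM for β2-containing and α9α10 subtypes, 1 s pulses every 60 s. Peptide 10 μM in 5 min static bath; response normalized to ACh response after 5 min control-saline bath; mean ± SD, n = 4.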

The target in assay [7] is T1, Neuronal acetylcholine receptor subunit alpha-7 (Homo sapiens, UniProt P36544). As to the kind of experiment: Inhibition of human alpha7 nAChR expressed in Xenopus laevis oocytes assessed as inhibition of acetylcholine-induced current response by two-electrode voltage-clamp method. It counts as cell-based, Oocyte. An outline of the steps:
as §1

In assay [8] the target is Neuronal acetylcholine receptor; alpha3/beta4 (Rattus norvegicus, UniProt P04757+P12392). It counts as cell-based, Oocyte.
Sequence of Neuronal acetylcholine receptor; alpha3/beta4 (Rattus norvegicus, UniProt P04757+P12392) (P04757 whole entry): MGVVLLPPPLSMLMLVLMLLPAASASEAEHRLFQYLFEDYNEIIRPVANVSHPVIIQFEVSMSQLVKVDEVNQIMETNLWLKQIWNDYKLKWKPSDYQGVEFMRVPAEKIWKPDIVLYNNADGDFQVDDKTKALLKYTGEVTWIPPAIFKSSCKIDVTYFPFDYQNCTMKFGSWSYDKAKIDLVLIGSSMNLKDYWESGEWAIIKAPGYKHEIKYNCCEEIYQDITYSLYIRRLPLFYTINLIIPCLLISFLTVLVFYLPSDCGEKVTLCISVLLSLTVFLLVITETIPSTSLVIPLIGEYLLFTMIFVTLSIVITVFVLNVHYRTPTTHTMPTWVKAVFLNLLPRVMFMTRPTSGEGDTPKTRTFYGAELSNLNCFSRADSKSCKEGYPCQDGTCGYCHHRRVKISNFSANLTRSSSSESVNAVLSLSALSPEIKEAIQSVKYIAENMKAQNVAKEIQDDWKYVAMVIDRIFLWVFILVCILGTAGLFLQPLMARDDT
Sequence of Neuronal acetylcholine receptor; alpha3/beta4 (Rattus norvegicus, UniProt P04757+P12392) (P12392 whole entry): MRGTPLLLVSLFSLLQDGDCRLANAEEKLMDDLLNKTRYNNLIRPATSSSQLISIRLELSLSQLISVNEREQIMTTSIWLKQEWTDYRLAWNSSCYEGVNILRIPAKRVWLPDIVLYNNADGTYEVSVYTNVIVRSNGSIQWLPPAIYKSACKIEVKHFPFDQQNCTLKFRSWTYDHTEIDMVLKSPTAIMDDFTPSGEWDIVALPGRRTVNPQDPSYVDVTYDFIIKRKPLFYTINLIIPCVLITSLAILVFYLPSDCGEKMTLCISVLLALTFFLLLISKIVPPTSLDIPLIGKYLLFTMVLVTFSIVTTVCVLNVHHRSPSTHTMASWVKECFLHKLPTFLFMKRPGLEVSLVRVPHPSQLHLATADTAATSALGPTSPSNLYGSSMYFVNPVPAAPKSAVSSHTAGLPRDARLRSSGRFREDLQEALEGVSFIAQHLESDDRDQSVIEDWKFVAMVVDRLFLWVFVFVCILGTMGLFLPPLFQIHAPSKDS
Assay [9] addresses Neuronal acetylcholine receptor; alpha3/beta4 (Homo sapiens, UniProt P30926+P32297). Briefly: Inhibition of human alpha3beta4 nAChR expressed in Xenopus laevis oocytes assessed as inhibition of acetylcholine-induced current response by two-electrode voltage-clamp method. It is filed as cell-based, Oocyte. An outline of the steps: as §1
Assay [10] has as its target Nicotinic acetylcholine receptor alpha6/alpha3/beta2/beta3 (Rattus norvegicus, UniProt P04757+P12390+P12391+P43143). It is filed as cell-based, Oocyte.
For assay [11], the species on record is Homo sapiens. As to the kind of experiment: Selectivity ratio of IC50 for human alpha2beta2 nAChR to IC50 for human alpha6/alpha3beta4 nAChR. An outline of the steps: as §2
The target of assay [12] is Neuronal acetylcholine receptor; alpha9/alpha10 (Homo sapiens) (UniProt Q9UGM1+Q9GZZ6). As to the kind of experiment: Inhibition of human alpha9alpha10 nAChR expressed in Xenopus laevis oocytes assessed as inhibition of acetylcholine-induced current response at 10 uM by two-electrode voltage-clamp method relative to control. Particulars: Oocyte. It is filed as cell-based. Summed up:
as §3

The species named for assay [13] is Rattus norvegicus. Briefly: Selectivity ratio of IC50 for rat alpha4beta2 nAChR to IC50 for rat alpha6/alpha3beta4 nAChR. Summed up:
as §2

The species named for assay [14] is Rattus norvegicus. Briefly: Selectivity ratio of IC50 for rat alpha3beta2 nAChR to IC50 for rat alpha6/alpha3beta4 nAChR. Summed up: as §2
The species named for assay [15] is Homo sapiens. As to the kind of experiment: Selectivity ratio of IC50 for human alpha1beta1deltaepsilon nAChR to IC50 for human alpha6/alpha3beta4 nAChR. Summed up:
as §2

For assay [16], the target named is Nicotinic acetylcholine receptor alpha6/alpha3/beta4 (Homo sapiens, UniProt P30926+P32297+Q15825). It is filed as cell-based, Oocyte.
The species entered for assay [17] is Rattus norvegicus. Briefly: Selectivity ratio of IC50 for rat alpha2beta4 nAChR to IC50 for rat alpha6/alpha3beta4 nAChR. An outline of the steps: as §2
Assay [18] in a line: Inhibition of human alpha4beta4 nAChR expressed in Xenopus laevis oocytes assessed as inhibition of acetylcholine-induced current response by two-electrode voltage-clamp method. It counts as cell-based. Particulars: Oocyte. An outline of the steps: as §1
Assay [19] is filed under the species Homo sapiens. As to the kind of experiment: Selectivity ratio of IC50 for human alpha2beta4 nAChR to IC50 for human alpha6/alpha3beta4 nAChR. Summed up:
as §2

The species named for assay [20] is Rattus norvegicus. Briefly: Selectivity ratio of IC50 for rat alpha2beta2 nAChR to IC50 for rat alpha6/alpha3beta4 nAChR. An outline of the steps:
as §2

The target of assay [21] is Neuronal acetylcholine receptor; alpha3/alpha6/beta2/beta3 (Homo sapiens, UniProt P17787+P32297+Q05901+Q15825). As to the kind of experiment: Inhibition of human alpha6/alpha3beta2beta3 nAChR expressed in Xenopus laevis oocytes assessed as inhibition of acetylcholine-induced current response by two-electrode voltage-clamp method. It counts as cell-based, Oocyte. An outline of the steps:
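Two-electrode voltage clamp of stage IV–V oocytes 1–5 days after equal-ratio cRNA injection; ACh 100 μM (β2-containing subtypes, α9α10), 1 s every 60 s in frog saline. Peptide perfused up to 1 μM, responses normalized to mean of three control responses; above 1 μM, 5 min static bath. IC50 with 95% CI; n = oocytes.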

The target in assay [22] is Neuronal acetylcholine receptor; alpha2/beta4 (Rattus norvegicus) (UniProt P12389+P12392). Briefly: Inhibition of rat alpha2beta4 nAChR expressed in Xenopus laevis oocytes assessed as inhibition of acetylcholine-induced current response at 10 uM by two-electrode voltage-clamp method relative to control. It is filed as cell-based. As to conditions: Oocyte. An outline of the steps: (§4)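 Stage IV–V X. laevis oocytes expressing equal-ratio cRNAs of α2β4, α3β4, α4β4 or α7 subunits; TEVC 1–5 days after injection. ACh 300 μM, 1 s at 60 s intervals. 10 μM peptide as 5 min static bath, normalized to ACh response after 5 min bath of control saline; mean ± SD, n = 4.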

For assay [23], the target named is T1, Neuronal acetylcholine receptor subunit alpha-7. Briefly: Inhibition of human alpha7 nAChR expressed in Xenopus laevis oocytes assessed as inhibition of acetylcholine-induced current response at 10 uM by two-electrode voltage-clamp method relative to control. It is filed as cell-based. Particulars: Oocyte. An outline of the steps:
as §4

For assay [24], the species on record is Homo sapiens. Briefly: Selectivity ratio of IC50 for human alpha3beta4 nAChR to IC50 for human alpha6/alpha3beta4 nAChR. An outline of the steps: as §2

T1 sequence (P36544 whole entry): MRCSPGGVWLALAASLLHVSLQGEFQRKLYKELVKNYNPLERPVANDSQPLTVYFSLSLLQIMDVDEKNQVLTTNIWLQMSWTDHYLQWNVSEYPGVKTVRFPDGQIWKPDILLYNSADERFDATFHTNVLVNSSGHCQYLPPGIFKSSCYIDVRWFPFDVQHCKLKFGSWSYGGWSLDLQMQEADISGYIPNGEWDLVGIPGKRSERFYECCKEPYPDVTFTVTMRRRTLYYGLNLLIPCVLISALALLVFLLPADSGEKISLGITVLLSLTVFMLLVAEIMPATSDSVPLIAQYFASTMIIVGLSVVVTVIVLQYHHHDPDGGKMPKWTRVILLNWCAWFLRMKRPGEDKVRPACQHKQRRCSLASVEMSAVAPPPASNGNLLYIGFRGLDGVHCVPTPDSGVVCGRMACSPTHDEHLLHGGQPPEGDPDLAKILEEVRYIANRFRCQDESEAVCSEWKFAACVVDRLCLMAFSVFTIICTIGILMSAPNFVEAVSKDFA
Sequence of Nicotinic acetylcholine receptor alpha6/alpha3/beta2/beta3 (P04757 whole entry): as the sequence (P04757 whole entry) above
Sequence of Nicotinic acetylcholine receptor alpha6/alpha3/beta2/beta3 (P12390 whole entry): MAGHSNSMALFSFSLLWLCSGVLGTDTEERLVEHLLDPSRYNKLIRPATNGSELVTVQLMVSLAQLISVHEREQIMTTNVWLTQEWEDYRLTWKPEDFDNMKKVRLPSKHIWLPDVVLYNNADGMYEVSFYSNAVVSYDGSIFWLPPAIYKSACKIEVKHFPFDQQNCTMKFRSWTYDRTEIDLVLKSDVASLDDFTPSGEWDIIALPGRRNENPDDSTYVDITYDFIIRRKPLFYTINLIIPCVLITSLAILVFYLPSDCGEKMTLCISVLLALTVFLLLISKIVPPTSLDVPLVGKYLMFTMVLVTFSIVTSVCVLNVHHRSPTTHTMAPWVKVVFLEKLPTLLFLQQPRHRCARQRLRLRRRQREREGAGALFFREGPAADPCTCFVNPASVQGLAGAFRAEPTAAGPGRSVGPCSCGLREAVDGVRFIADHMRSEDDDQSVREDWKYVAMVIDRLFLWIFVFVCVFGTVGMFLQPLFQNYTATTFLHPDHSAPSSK
Sequence of Nicotinic acetylcholine receptor alpha6/alpha3/beta2/beta3 (P12391 whole entry): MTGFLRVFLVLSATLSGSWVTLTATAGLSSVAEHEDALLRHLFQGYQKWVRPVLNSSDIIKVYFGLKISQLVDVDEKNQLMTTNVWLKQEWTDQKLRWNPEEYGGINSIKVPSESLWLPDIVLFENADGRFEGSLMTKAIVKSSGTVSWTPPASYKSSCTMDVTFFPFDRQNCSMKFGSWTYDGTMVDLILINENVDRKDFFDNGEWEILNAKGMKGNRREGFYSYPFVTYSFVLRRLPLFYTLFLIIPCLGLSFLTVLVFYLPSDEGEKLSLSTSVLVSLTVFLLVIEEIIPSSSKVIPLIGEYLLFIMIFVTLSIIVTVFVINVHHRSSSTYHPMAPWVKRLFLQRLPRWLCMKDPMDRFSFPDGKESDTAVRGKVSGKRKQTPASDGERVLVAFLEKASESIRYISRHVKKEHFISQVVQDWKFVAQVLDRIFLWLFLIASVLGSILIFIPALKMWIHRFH
Sequence of Nicotinic acetylcholine receptor alpha6/alpha3/beta2/beta3 (P43143 whole entry): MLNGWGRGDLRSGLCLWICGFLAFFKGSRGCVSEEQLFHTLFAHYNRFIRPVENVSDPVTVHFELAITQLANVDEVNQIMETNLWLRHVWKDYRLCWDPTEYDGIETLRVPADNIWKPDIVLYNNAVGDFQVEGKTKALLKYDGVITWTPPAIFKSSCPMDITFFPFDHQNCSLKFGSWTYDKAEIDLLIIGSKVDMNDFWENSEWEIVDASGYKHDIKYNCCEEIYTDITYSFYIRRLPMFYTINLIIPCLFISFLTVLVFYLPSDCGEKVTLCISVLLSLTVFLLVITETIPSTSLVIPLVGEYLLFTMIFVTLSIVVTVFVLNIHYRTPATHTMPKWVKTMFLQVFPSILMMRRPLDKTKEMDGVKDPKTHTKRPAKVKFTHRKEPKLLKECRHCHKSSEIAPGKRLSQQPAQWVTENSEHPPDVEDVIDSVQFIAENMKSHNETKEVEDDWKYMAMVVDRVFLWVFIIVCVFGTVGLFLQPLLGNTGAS
Sequence of Neuronal acetylcholine receptor; alpha2/beta4 (P12389 whole entry, the tested form may be a part): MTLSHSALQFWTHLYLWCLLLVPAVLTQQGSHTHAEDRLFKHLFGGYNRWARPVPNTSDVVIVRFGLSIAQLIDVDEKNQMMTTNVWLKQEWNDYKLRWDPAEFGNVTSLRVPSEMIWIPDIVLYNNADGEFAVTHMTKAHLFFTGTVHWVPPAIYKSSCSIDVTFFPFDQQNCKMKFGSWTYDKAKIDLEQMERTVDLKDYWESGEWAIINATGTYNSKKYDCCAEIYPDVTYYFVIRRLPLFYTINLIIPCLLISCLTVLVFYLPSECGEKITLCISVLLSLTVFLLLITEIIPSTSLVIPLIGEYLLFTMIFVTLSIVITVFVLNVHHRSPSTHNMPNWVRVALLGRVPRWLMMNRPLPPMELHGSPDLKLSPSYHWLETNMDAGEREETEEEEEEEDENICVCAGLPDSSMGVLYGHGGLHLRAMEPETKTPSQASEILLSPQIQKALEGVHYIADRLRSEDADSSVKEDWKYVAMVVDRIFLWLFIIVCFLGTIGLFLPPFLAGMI
Sequence of Neuronal acetylcholine receptor; alpha2/beta4 (P12392 whole entry, the tested form may be a part): as the sequence (P12392 whole entry) above
Sequence of Neuronal acetylcholine receptor; alpha3/beta4 (Homo sapiens, UniProt P30926+P32297) (P30926 whole entry): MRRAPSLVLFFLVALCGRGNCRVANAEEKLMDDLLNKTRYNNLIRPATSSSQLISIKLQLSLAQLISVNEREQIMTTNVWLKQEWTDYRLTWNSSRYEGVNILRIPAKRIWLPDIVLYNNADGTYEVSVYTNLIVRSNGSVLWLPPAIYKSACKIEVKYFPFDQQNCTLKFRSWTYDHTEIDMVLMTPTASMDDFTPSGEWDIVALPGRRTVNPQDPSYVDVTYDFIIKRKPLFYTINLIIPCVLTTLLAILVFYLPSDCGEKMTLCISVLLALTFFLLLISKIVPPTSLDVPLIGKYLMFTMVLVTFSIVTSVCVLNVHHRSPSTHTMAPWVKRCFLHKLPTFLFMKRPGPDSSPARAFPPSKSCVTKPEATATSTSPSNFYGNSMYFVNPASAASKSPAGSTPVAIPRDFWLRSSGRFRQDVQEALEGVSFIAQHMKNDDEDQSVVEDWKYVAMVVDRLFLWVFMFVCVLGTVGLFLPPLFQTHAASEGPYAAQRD
Sequence of Neuronal acetylcholine receptor; alpha3/beta4 (Homo sapiens, UniProt P30926+P32297) (P32297 whole entry): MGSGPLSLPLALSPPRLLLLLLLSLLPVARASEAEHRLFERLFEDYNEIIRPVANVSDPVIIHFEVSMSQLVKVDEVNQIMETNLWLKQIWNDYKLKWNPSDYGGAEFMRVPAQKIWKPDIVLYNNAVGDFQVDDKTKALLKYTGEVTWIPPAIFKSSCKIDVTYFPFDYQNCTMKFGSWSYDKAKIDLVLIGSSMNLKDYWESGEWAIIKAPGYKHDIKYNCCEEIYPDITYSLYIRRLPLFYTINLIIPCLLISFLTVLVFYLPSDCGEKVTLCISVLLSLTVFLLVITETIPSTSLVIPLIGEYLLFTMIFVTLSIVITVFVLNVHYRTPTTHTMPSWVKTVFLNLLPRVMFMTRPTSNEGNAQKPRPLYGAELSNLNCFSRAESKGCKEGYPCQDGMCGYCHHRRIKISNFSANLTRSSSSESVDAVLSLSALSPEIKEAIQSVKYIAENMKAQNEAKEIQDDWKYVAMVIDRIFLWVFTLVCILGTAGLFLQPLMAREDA

For the molecule `CC[C@H](C)[C@@H]1NC(=O)[C@H](CCC(=O)O)NC(=O)[C@@H]2CCCN2C(=O)[C@H](Cc2cnc[nH]2)NC(=O)[C@H](CC(N)=O)NC(=O)[C@H](C(C)C)NC(=O)[C@H](CC(N)=O)NC(=O)[C@@H]2CSSC[C@H](NC(=O)CN)C(=O)N[C@@H](CSSC[C@@H](C(N)=O)NC1=O)C(=O)N[C@@H](CO)C(=O)N[C@@H](Cc1cnc[nH]1)C(=O)N1CCC[C@H]1C(=O)N[C@@H](C(C)C)C(=O)N2` (H-GCCSHPVCNVNHPEIC-NH2; disulfide 2-8, 3-16), the IC50 – broadly, the point on the concentration scale where inhibition reaches its midpoint – in assay [1] was greater than 10000 nM; in assay [5], greater than 10000 nM; in [7], greater than 10000 nM; in [8] it was 230 nM; in assay [9], 179 nM; in assay [10], 111 nM. Moreover, the half-maximal inhibitory concentration (IC50) in [16] amounted to 0.2 nM; in assay [18], 4020 nM; in assay [21], 135 nM. The inhibition (commonly the change of the read-out against control, counted positive when it falls) in assay [2] amounted to 93%; in [6], 95%; in assay [12], 76%; in assay [22] it was 85%; in [23], 89%. Moreover, the Ratio IC50 in the assay filed under Homo sapiens [3] is 675; in the assay listed under Homo sapiens [4], 20100; in the assay filed under Homo sapiens [11], greater than 50000; in the assay listed under Rattus norvegicus [13] it was greater than 20000; in the assay listed under Rattus norvegicus [14], greater than 20000; in the assay filed under Homo sapiens [15], greater than 50000. Besides, the Ratio IC50 was greater than 20000 in the assay filed under Rattus norvegicus [17], greater than 50000 in the assay filed under Homo sapiens [19], greater than 20000 in the assay listed under Rattus norvegicus [20] and 895 in the assay filed under Homo sapiens [24].

The values are drawn from ChEMBL document CHEMBL4811225 (J Med Chem, 2021).
